# Results as given in ChEMBL document CHEMBL3526139, “Clinical pharmacokinetics, metabolism, and drug-drug interaction of carfilzomib” (Drug Metab Dispos, 2013).
# Legend:
# CYP3A = CYP3A (Homo sapiens, UniProt P08684+P20815+P24462+Q9HB55); experiment: Inhibition of CYP3A in human liver microsomes assessed as substrate metabolite formation using midazolam as substrate preincubated with microsomes for 30 mins prior to substrate addition measured after 5 mins by LC-MS/MS analysis; assay type: ADME; settings: probe midazolam
# Method in brief: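 HLM (16-donor pool) were preincubated 30 min with carfilzomib 0.01–10 µM before addition of midazolam or testosterone at about Km. Metabolite formation was measured by LC-MS/MS after 5 min, in duplicate, relative to 0.5% acetonitrile controls.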
# [1] = Half life in human patient with relapsed solid tumor at 20 mg/m'2, iv administered on days 1, 2, 8, 9, 15 and 16 of 28-day cycle over 2 to 10 mins measured on day 1 of cycle 1 by LC-MS/MS analysis; assay type: ADME, organism-based; settings: in vivo
# Method in brief: (§1)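 Patients with relapsed solid tumors (n=3) received carfilzomib IV at 20 mg/m2. Plasma was sampled on Days 1 and 16 of Cycle 1 before dosing, at end of administration, and at 5, 15, 30 min and 1, 2, 4 h after. Samples underwent solid phase extraction and LC-MS/MS with d10-carfilzomib internal standard over 0.100–200 ng/mL. Parameters were derived noncompartmentally (constant IV infusion model) from actual elapsed time from infusion start.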
# Cytochrome P450 3A [2] = biological target: T1, Cytochrome P450 3A (Homo sapiens, UniProt P08684+P20815+Q9HB55+P24462); experiment: Time-dependent inhibition of CYP3A in human liver microsomes preincubated for 30 mins with carfilzomib by LC-MS/MS analysis; assay type: ADME; settings: microsomes
# Method in brief: (§2)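 Pooled HLM (16 donors) given carfilzomib 0.01–10 µM in duplicate at 37°C with a 30-min preincubation before probe substrate was added. Substrate was set near Km (testosterone Km 100 µM; midazolam Km 3.8 µM). Protein was 0.1 mg/mL, or 0.05 mg/mL with midazolam. Metabolite formation was read by LC-MS/MS after 5 min and expressed relative to 0.5% acetonitrile controls to give IC50.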
# Cytochrome P450 3A [3] = biological target: T1, Cytochrome P450 3A; experiment: Time-dependent inhibition of CYP3A in human liver microsomes assessed as testosterone 6-hydroxylation using testosterone as substrate by LC-MS/MS analysis in presence of NADPH; assay type: ADME; method in brief: as §2
# [4] = Drug excretion in urine of iv dosed human patient with relapsed and refractory hematological malignancies assessed as morpholino-hPhe-Leu-Phe-Leu-diol metabolite formation administered on days 1, 2, 8, 9, 15 and 16 of 28-day cycle over 2 to 10 mins by LC-MS/MS analysis; assay type: ADME, organism-based; settings: in vivo
# Cytochrome P450 3A [5] = biological target: T1, Cytochrome P450 3A; experiment: Drug metabolism in pooled human hepatocytes assessed as disapperance rate at 1 uM by LC-MS/MS analysis in presence of 10 uM CYP3A inhibitor ketoconazole; assay type: ADME, cell-based, Hepatocyte
# Method in brief: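 Pooled human hepatocytes in suspension (~0.5 x 10^6 viable cells/mL) were incubated with 1 µM carfilzomib at 37°C under 5% CO2, with or without isoform-selective CYP chemical inhibitors. Reactions were quenched with acetonitrile at 0, 15, 30, 60 and 120 min. Carfilzomib was quantified by non-validated LC-MS/MS after protein precipitation.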
# [6] = Plasma clearance in human patient with relapsed solid tumor at 20 mg/m'2, iv administered on days 1, 2, 8, 9, 15 and 16 of 28-day cycle over 2 to 10 mins measured on day 16 of cycle 1 by LC-MS/MS analysis; assay type: ADME, organism-based; method in brief: as §1
# Cytochrome P450 3A [7] = biological target: T1, Cytochrome P450 3A; experiment: Time-dependent inhibition of CYP3A in human liver microsomes assessed as midazolam 1'-hydroxylation using midazolam as substrate measured after 25-fold diution by LC-MS/MS analysis in presence of NADPH; assay type: ADME
# Method in brief: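 Pooled HLM (16 donors, mixed gender) preincubated in duplicate with carfilzomib 0, 0.5, 1, 3, 5 and 8 µM plus NADPH-generating system (1 mM NADP, 5 mM glucose-6-phosphate, 1 unit/mL G6PDH) for 0–30 min. Microsomal protein in preincubation: 2.5 mg/mL (testosterone) or 1.25 mg/mL (midazolam). Aliquots then diluted 25-fold into 50 mM potassium phosphate, 3 mM MgCl2, 1 mM EDTA, pH 7.4. Residual activity measured over 5 min with testosterone 200 µM or midazolam 40 µM plus NADPH-generating mixture, 37°C. KI and kinact derived.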
# Cytochrome P450 3A [8] = biological target: T1, Cytochrome P450 3A; experiment: Decrease in CYP3A activity in rifampin-treated human hepatocytes assessed as 6-betahydroxytestosterone formation using testosterone as substrate at 2.5 uM after 30 mins by LC-MS/MS analysis; assay type: ADME, cell-based, Hepatocyte; settings: 0.5 h
# Method in brief: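 Hepatocytes induced 3 days with 20 µM rifampicin were exposed to fresh medium containing 2.5 µM carfilzomib for 30 min and washed once. They were then incubated with testosterone 200 µM, and 6β-hydroxytestosterone was measured by LC-MS/MS.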
# Cytochrome P450 3A [9] = biological target: T1, Cytochrome P450 3A; experiment: Time-dependent inhibition of CYP3A in human liver microsomes assessed as midazolam 1'-hydroxylation using midazolam as substrate by LC-MS/MS analysis in presence of NADPH; assay type: ADME
# Method in brief: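 HLM (1.25 mg/mL for midazolam) were preincubated in duplicate with carfilzomib 0, 0.5, 1, 3, 5, 8 µM plus an NADPH-generating system for 0–30 min. Mixtures were diluted 25-fold into pH 7.4 phosphate/MgCl2/EDTA buffer containing midazolam 40 µM and NADPH system for 5 min. Residual activity by LC-MS/MS gave KI and kinact.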
# Plasma [10] = experiment: Drug metabolism in plasma of human multiple myeloma patient assessed as morpholino-hPhe metabolite formation at 15 mg/m'2, iv administered as single dose measured within first 30 mins after end of drug infusion by LC-MS/MS analysis; assay type: ADME, organism-based; settings: in vivo, 0.5 h
# Method in brief: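 Patients with multiple myeloma received a single 15 mg/m2 carfilzomib dose. Plasma was sampled pre-dose, at end of infusion, at 5, 15, 30 min and at 1, 1.5, 2, 4, 6, 24 h. Samples were protein-precipitated and analyzed by LC-MS/MS (metabolites 0.500–500 ng/mL) with deuterated internal standards.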
# [11] = AUC last in human patient with relapsed solid tumor at 20 mg/m'2, iv administered on days 1, 2, 8, 9, 15 and 16 of 28-day cycle over 2 to 10 mins measured on day 16 of cycle 1 by LC-MS/MS analysis; assay type: ADME, organism-based; set-up: route intravenous, time 0 - last; settings: plasma; method in brief: as §1
# Plasma [12] = experiment: Drug metabolism in plasma of iv dosed human patient with relapsed and refractory hematological malignancies assessed as morpholino-hPhe metabolite formation administered on days 1, 2, 8, 9, 15 and 16 of 28-day cycle over 2 to 10 mins by LC-MS/MS analysis; assay type: ADME, organism-based; settings: in vivo
# [13] = Cmax in human patient with relapsed solid tumor at 20 mg/m'2, iv administered on days 1, 2, 8, 9 15 and 16 of 28-day cycle over 2 to 10 mins measured on day 1 of cycle 1 by LC-MS/MS analysis; assay type: ADME, organism-based; set-up: route intravenous; settings: in vivo; method in brief: as §1
# [14] = AUC infinity in human patient with relapsed solid tumor at 20 mg/m'2, iv administered on days 1, 2, 8, 9, 15 and 16 of 28-day cycle over 2 to 10 mins measured on day 16 of cycle 1 by LC-MS/MS analysis; assay type: ADME, organism-based; set-up: time infinity, route intravenous; settings: plasma; method in brief: as §1
# [15] = Drug excretion in urine of iv dosed human patient with relapsed and refractory hematological malignancies assessed as morpholino-hPhe-Leu metabolite formation administered on days 1, 2, 8, 9, 15 and 16 of 28-day cycle over 2 to 10 mins by LC-MS/MS analysis; assay type: ADME, organism-based; settings: in vivo
smiles,measurement,setting,value
CC(C)C[C@H](NC(=O)[C@H](CCc1ccccc1)NC(=O)CN1CCOCC1)C(=O)N[C@@H](Cc1ccccc1)C(=O)N[C@@H](CC(C)C)C(=O)[C@@]1(C)CO1 [CARFILZOMIB],IC50 at 5 min,CYP3A,490 nM
same,half-life,[1],1 h
same,inhibition (INH),Cytochrome P450 3A [2],Dose-dependent effect
same,inhibition (INH),Cytochrome P450 3A [3],Active
same,Drug excretion,[4],metabolite_detected
same,Drug metabolism,Cytochrome P450 3A [5],0.012 min⁻¹
same,clearance,[6],2270 mL/min
same,inhibition (INH),Cytochrome P450 3A [7],Active
same,inhibition (INH),Cytochrome P450 3A [8],14%
same,inhibition (INH),Cytochrome P450 3A [9],Active
same,Drug metabolism,Plasma [10],metabolite_detected
same,AUC(0-t),[11],301 ng·h/mL
same,Drug metabolism,Plasma [12],metabolite_detected
same,Cmax,[13],2760 ng/mL
same,AUC(0-inf),[14],301 ng·h/mL
same,Drug excretion,[15],metabolite_detected
